Assay results of several laboratories.
Lines come from different studies, so protocols differ.
Organism: Plasmodium falciparum
Effect on: parasite growth

| Structure (SMILES) | test | system | setting | endpoint | value |
| --- | --- | --- | --- | --- | --- |
| COc1cc(/C=C/C(=O)C(=Cc2cccc(O)c2)C(=O)/C=C/c2ccc(O)c(OC)c2)ccc1O | – | K1 | drug-resistant strain, blood stage | EC50 | 11000 nM |
| N=C(N)N/N=C/c1c(Cl)cccc1Cl | – | DD2 | drug-resistant strain, blood stage | IC50 | 1310 nM |
| COc1cc(/C=C/c2cc(/C=C/c3ccc(O)c(OC)c3)n(-c3ccc(Cl)cc3Cl)n2)ccc1O | – | K1 | drug-resistant strain, blood stage | EC50 | 25900 nM |
| CC(=O)[C@@]1(O)[C@H](O)C[C@H]2[C@@H]3CCC4=CC(=O)CC[C@]4(C)[C@H]3CC[C@@]21C | – | DD2 | drug-resistant strain, blood stage | IC50 | 617 nM |
| CCN(CC)CCCC(C)Nc1ccnc2cc(Cl)ccc12 (centres unmarked) | – | K1 | drug-resistant strain, blood stage | EC50 | 530 nM |
| C[C@@H]1CC[C@H]2[C@@H](C)C(=O)O[C@@H]3O[C@@]4(C)CC[C@@H]1[C@]32OO4 | – | NF54 | blood stage | IC50 | 11.2 nM |
| COc1cc(/C=C/C(=O)C(=Cc2ccccc2)C(=O)/C=C/c2ccc(O)c(OC)c2)ccc1O | – | K1 | drug-resistant strain, blood stage | EC50 | 17100 nM |
| N=C(CC(O)c1cc2c(F)cc(F)cc2c2cc(C(F)(F)F)ccc12)Nc1ccc(-c2ccc(F)cc2)cc1 (centres unmarked) | ELISA | 3D7 | 72 h, blood stage | IC50 | 8.1 nM |
| CCN1CCN(Cc2ccc(Nc3nc4ccc(Oc5ccnc(NC(=O)C6CCN(C)CC6)c5)cc4n3C)cc2C(F)(F)F)CC1 | flow cytometry | DD2 | 72 h, blood stage | IC50 | 55.7 nM |
| N=C(CC(O)c1cc2c(F)cc(F)cc2c2cc(C(F)(F)F)ccc12)Nc1ccc(N2CCC(F)(F)CC2)cc1 (centres unmarked) | ELISA | 3D7 DD2 | blood stage | IC50 | ~32 nM |
| CCCCCCCCNC(C)C(O)c1ccc(SC(C)C)cc1 (centres unmarked) | – | K1 | drug-resistant strain, blood stage | IC50 | 5.1 nM |
| N=C(CC(O)c1cc2c(F)cc(F)cc2c2cc(C(F)(F)F)ccc12)N1CCC(F)(F)CC1 (centres unmarked) | ELISA | 3D7 | 72 h, blood stage | IC50 | 14.4 nM |
| c1cc([C@H]2CC[C@]3(CC2)OO[C@]2(O3)C3CC4CC(C3)CC2C4)ccc1OCCN1CCOCC1 | – | W2 | drug-resistant strain, blood stage | IC50 | 11 nM |
| CCCCN(CCCC)C(=N)CC(O)c1cc2c(F)cc(F)cc2c2cc(C(F)(F)F)ccc12 (centres unmarked) | ELISA | 3D7 | 72 h, blood stage | IC50 | 1110 nM |
| COc1cc(C=C(C(=O)/C=C/c2ccc(O)c(OC)c2)C(=O)/C=C/c2ccc(O)c(OC)c2)ccc1O | – | K1 | drug-resistant strain, blood stage | EC50 | 18800 nM |
| CO[C@H]1/C=C/O[C@@]2(C)Oc3c(C)c(O)c4c(O)c(c(/C=N/N5CCN(C)CC5)c(O)c4c3C2=O)NC(=O)/C(C)=C\C=C\[C@H](C)[C@H](O)[C@@H](C)[C@@H](O)[C@@H](C)[C@H](OC(C)=O)[C@@H]1C | – | DD2 | drug-resistant strain, blood stage | IC50 | 573 nM |
| CC(C)(C)CNC(=N)CC(O)c1cc2c(F)cc(F)cc2c2cc(C(F)(F)F)ccc12 (centres unmarked) | ELISA | 3D7 | 72 h, blood stage | IC50 | 6020 nM |
| COc1cc(/C=C/C(=O)C(=Cc2ccc(O)cc2)C(=O)/C=C/c2ccc(O)c(OC)c2)ccc1O | – | K1 | drug-resistant strain, blood stage | EC50 | 13300 nM |
| CCN(CC)CCCC(C)Nc1ccnc2cc(Cl)ccc12 (centres unmarked) | – | DD2 | drug-resistant strain | IC50 | 76.8 nM |
| N=C(CC(O)c1cc2c(F)cc(F)cc2c2cc(C(F)(F)F)ccc12)NCc1ccc(F)cc1 (centres unmarked) | ELISA | 3D7 DD2 | blood stage | IC50 | > 100 nM |
